Results: ChEMBL document CHEMBL1124770, “Synthesis and pharmacological evaluation of amino, azido, and nitrogen mustard analogues of 10-substituted cannabidiol and 11- or 12-substituted delta 8-tetrahydrocannabinol” (1990)

What was measured:
Assay type in all cases: functional
Mus musculus [1] = assay: Evaluated for hypothermic activity in mice at a dose of 3 mg/kg.
In short: (§1)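 Mice dosed by tail-vein injection (0.1 mL/10 g) in ethanol/emulphor/saline (1:1:18). Body temperature change (°C) measured by previously reported methods. Vehicle and Δ9-THC positive controls run each day. Mean ± SEM; ANOVA with Dunnett's t test versus control, p < 0.05 two-tailed.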

Mus musculus [2] = assay: Tail-flick latency was determined at a concentration of 3 mg/kg.
In short: (§2)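 Mice, drug suspended in ethanol/emulphor/saline (1:1:18) and given by tail-vein injection (0.1 mL/10 g). Antinociception measured as tail-flick latency (s). Vehicle and Δ9-THC positive controls run in each daily experiment. Data given as mean ± SEM. ANOVA with Dunnett's t test against control, p < 0.05 (two-tailed).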

Mus musculus [3] = assay: Evaluated for catalepsy activity in mice and percentage immobility was determined at a concentration of 3 mg/kg.
In short: (§3)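 Mice, single tail-vein injection (0.1 mL/10 g) in ethanol/emulphor/saline (1:1:18). Catalepsy scored by ring test as % immobility, per previously reported methods. Vehicle and Δ9-THC positive-control groups run in each daily experiment. Mean ± SEM; ANOVA with Dunnett's t test versus control, p < 0.05 two-tailed.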

Mus musculus [4] = assay: Evaluated for catalepsy activity in mice and percentage immobility was determined at a concentration of 0 mg/Kg.; in short: as §3
Mus musculus [5] = assay: Evaluated for reduction in spontaneous locomotor activity in mice, at a dose of 0 mg/Kg
In short: (§4)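 Tail-vein injection in mice (0.1 mL/10 g; ethanol/emulphor/saline 1:1:18). Spontaneous locomotor activity counted as counts/10 min, per previously reported methods. Daily vehicle and Δ9-THC positive controls. Mean ± SEM; ANOVA with Dunnett's t test, p < 0.05 two-tailed.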

Mus musculus [6] = assay: Tail-flick latency was determined at a concentration of 0 mg/Kg.
In short: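 Antinociception in mice by tail-flick latency (s), per previously reported methods, after tail-vein injection (0.1 mL/10 g) in ethanol/emulphor/saline (1:1:18). Vehicle and Δ9-THC controls run daily. Mean ± SEM; ANOVA with Dunnett's t test, p < 0.05 two-tailed.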

Mus musculus [7] = assay: Evaluated for reduction in spontaneous locomotor activity in mice at a dose of 3 mg/Kg; in short: as §4
Mus musculus [8] = assay: Evaluated for hypothermic activity in mice at a dose of 0 mg/Kg.; in short: as §1
Mus musculus [9] = assay: Evaluated for catalepsy activity in mice and percentage immobility was determined at a concentration of 50 mg/Kg.; in short: as §3
Mus musculus [10] = assay: Evaluated for hypothermic activity in mice at a dose of 50 mg/Kg.; in short: as §1
Mus musculus [11] = assay: Tail-flick latency was determined at a concentration of 50 mg/Kg.; in short: as §2
Mus musculus [12] = assay: Evaluated for reduction in spontaneous locomotor activity in mice at a dose of 50 mg/Kg; in short: as §4
Mus musculus [13] = assay: Evaluated for reduction in spontaneous locomotor activity in mice at a dose of 100 mg/Kg administered intraventricularly
In short: (§5)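 Mice given intraventricular injection of 5 μL in ethanol/emulphor/saline (1:1:18). Spontaneous locomotor activity recorded as counts/10 min by previously reported methods, alongside vehicle and Δ9-THC controls. Mean ± SEM; ANOVA with Dunnett's t test, p < 0.05 two-tailed.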

Mus musculus [14] = assay: Evaluated for hypothermic activity in mice at a dose of 0 mg/Kg administered intraventricularly
In short: (§6)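 Intraventricular injection in mice, 5 μL volume, in ethanol/emulphor/saline (1:1:18) vehicle. Change in body temperature (°C) recorded by previously reported methods, with vehicle and Δ9-THC controls. Mean ± SEM; ANOVA with Dunnett's t test versus control, p < 0.05 two-tailed.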

Mus musculus [15] = assay: Tail-flick latency was determined at a concentration of 0 mg/Kg administered intraventricularly
In short: (§7)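 Tail-flick latency (s) in mice after intraventricular injection (5 μL) of ethanol/emulphor/saline (1:1:18) vehicle, measured by previously reported methods. Mean ± SEM; ANOVA with Dunnett's t test, p < 0.05 two-tailed.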

Mus musculus [16] = assay: Evaluated for hypothermic activity in mice at a dose of 150 mg/Kg administered intraventricularly; in short: as §6
Mus musculus [17] = assay: Evaluated for hypothermic activity in mice at a dose of 100 mg/Kg administered intraventricularly; in short: as §6
Mus musculus [18] = assay: Evaluated for reduction in spontaneous locomotor activity in mice, at a dose of 0 mg/Kg administered intraventricularly; in short: as §5
Mus musculus [19] = assay: Evaluated for reduction in spontaneous locomotor activity in mice at a dose of 150 mg/Kg administered intraventricularly; in short: as §5
Mus musculus [20] = assay: Evaluated for catalepsy activity in mice and percentage immobility was determined at a concentration of 6 mg/Kg.; in short: as §3
Mus musculus [21] = assay: Tail-flick latency was determined at a concentration of 30 mg/Kg.; in short: as §2
Mus musculus [22] = assay: Tail-flick latency was determined at a concentration of 150 ug/Kg administered intraventricularly
In short: (§8)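 Mice, injected intraventricularly in 5 μL of ethanol/emulphor/saline (1:1:18) vehicle. Doses given as μg amounts. Antinociception read as tail-flick latency (s), alongside vehicle control. Values reported as mean ± SEM. ANOVA with Dunnett's t test versus control, significance at p < 0.05 (two-tailed).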

Mus musculus [23] = assay: Evaluated for reduction in spontaneous locomotor activity in mice, at a dose of 0 ug/Kg administered intraventricularly; in short: as §5
Mus musculus [24] = assay: Evaluated for hypothermic activity in mice at a dose of 0 ug/Kg administered intraventricularly; in short: as §6
Mus musculus [25] = assay: Evaluated for hypothermic activity in mice at a dose of 150 ug/Kg administered intraventricularly; in short: as §6
Mus musculus [26] = assay: Tail-flick latency was determined at a concentration of 3 mg/Kg.; in short: as §2
Mus musculus [27] = assay: Evaluated for reduction in spontaneous locomotor activity in mice, at a dose of 6 mg/Kg; in short: as §4
Mus musculus [28] = assay: Evaluated for hypothermic activity in mice at a dose of 0.3 mg/Kg.; in short: as §1
Mus musculus [29] = assay: Tail-flick latency was determined at a concentration of 6 mg/Kg.; in short: as §2
Mus musculus [30] = assay: Evaluated for catalepsy activity in mice and percentage immobility was determined at a concentration of 0.3 mg/Kg.; in short: as §3
Mus musculus [31] = assay: Evaluated for reduction in spontaneous locomotor activity in mice, at a dose of 100 ug/Kg administered intraventricularly; in short: as §5
Mus musculus [32] = assay: Evaluated for reduction in spontaneous locomotor activity in mice, at a dose of 150 ug/Kg administered intraventricularly; in short: as §5
Mus musculus [33] = assay: Evaluated for reduction in spontaneous locomotor activity in mice, at a dose of 50 ug/Kg administered intraventricularly; in short: as §5
Mus musculus [34] = assay: Tail-flick latency was determined at a concentration of 100 ug/Kg administered intraventricularly
Mus musculus [35] = assay: Evaluated for catalepsy activity in mice and percentage immobility was determined at a concentration of 30 mg/Kg.; in short: as §3
Mus musculus [36] = assay: Evaluated for hypothermic activity in mice at a dose of 6 mg/Kg.; in short: as §1
Mus musculus [37] = assay: Evaluated for reduction in spontaneous locomotor activity in mice, at a dose of 3 mg/Kg; in short: as §4
Mus musculus [38] = assay: Evaluated for reduction in spontaneous locomotor activity in mice at a dose of 0.3 mg/Kg; in short: as §4
Mus musculus [39] = assay: Tail-flick latency was determined at a concentration of 0 ug/Kg administered intraventricularly; in short: as §7
Mus musculus [40] = assay: Tail-flick latency was determined at a concentration of 0.3 mg/Kg.; in short: as §2
Mus musculus [41] = assay: Evaluated for hypothermic activity in mice at a dose of 50 ug/Kg administered intraventricularly; in short: as §6
Mus musculus [42] = assay: Evaluated for hypothermic activity in mice at a dose of 3 mg/Kg.; in short: as §1
Mus musculus [43] = assay: Evaluated for reduction in spontaneous locomotor activity in mice, at a dose of 30 mg/Kg; in short: as §4
Mus musculus [44] = assay: Evaluated for hypothermic activity in mice at a dose of 30 mg/Kg.; in short: as §1
Mus musculus [45] = assay: Tail-flick latency was determined at a concentration of 50 ug/Kg administered intraventricularly; in short: as §8
Mus musculus [46] = assay: Evaluated for hypothermic activity in mice at a dose of 100 ug/Kg administered intraventricularly; in short: as §6
Mus musculus [47] = assay: Evaluated for catalepsy activity in mice and percentage immobility was determined at a concentration of 3 mg/Kg.; in short: as §3

## C=C(CNCC)[C@@H]1CCC(C)=CC1c1c(O)cc(CCCCC)cc1O (stereo not given in full)
Mus musculus [1]
  Temperature: <-2.1 °C
Mus musculus [2]
  Tail flick latency: 1 s
Mus musculus [3]
  Immobility: 7%
Mus musculus [4]
  Immobility: 4%
Mus musculus [5]
  Spont activity: 53 Counts 10min-1
Mus musculus [6]
  Tail flick latency: 0.6 s
Mus musculus [7]
  Spont activity: <27 Counts 10min-1
Mus musculus [8]
  Temperature: -0.8 °C

## CCCCCc1cc(OC(C)=O)c2c(c1)OC(C)(C)[C@@H]1CC=C(CN(CCCl)CCCl)CC21.Cl (stereo not given in full)
Mus musculus [9]
  Immobility: <31%
Mus musculus [4]
  Immobility: 4%
Mus musculus [10]
  Temperature: <-3.3 °C
Mus musculus [11]
  Tail flick latency: 0.6 s
Mus musculus [5]
  Spont activity: 51 Counts 10min-1
Mus musculus [6]
  Tail flick latency: 0.5 s
Mus musculus [12]
  Spont activity: 26 Counts 10min-1
Mus musculus [8]
  Temperature: -1.8 °C

## C=C(CN(CCCl)CCCl)[C@@H]1CCC(C)=CC1c1c(O)cc(CCCCC)cc1O (stereo not given in full)
Mus musculus [13]
  Spont activity: 81 Counts 10min-1
Mus musculus [14]
  Temperature: -1.1 °C
Mus musculus [15]
  Tail flick latency: -0.2 s
Mus musculus [16]
  Temperature: <-3.8 °C
Mus musculus [17]
  Temperature: -1.8 °C
Mus musculus [18]
  Spont activity: 90 Counts 10min-1
Mus musculus [19]
  Spont activity: 75 Counts 10min-1

## CCCCCc1cc(O)c2c(c1)OC(C)(C)[C@@H]1CCC(C)=C[C@@H]21 [DRONABINOL]
Mus musculus [20]
  Immobility: <42%
Mus musculus [21]
  Tail flick latency: <5.1 s
Mus musculus [22]
  Tail flick latency: <4 s
Mus musculus [23]
  Spont activity: 103 Counts 10min-1
Mus musculus [24]
  Temperature: -2.2 °C
Mus musculus [25]
  Temperature: <-5.5 °C
Mus musculus [26]
  Tail flick latency: <2.9 s
Mus musculus [27]
  Spont activity: <23 Counts 10min-1
Mus musculus [28]
  Temperature: -1 °C
Mus musculus [29]
  Tail flick latency: <4.9 s
Mus musculus [30]
  Immobility: 9%
Mus musculus [31]
  Spont activity: <41 Counts 10min-1
Mus musculus [4]
  Immobility: 8%
Mus musculus [32]
  Spont activity: <33 Counts 10min-1
Mus musculus [33]
  Spont activity: 46 Counts 10min-1
Mus musculus [34]
  Tail flick latency: <2.3 s
Mus musculus [5]
  Spont activity: 54 Counts 10min-1
Mus musculus [6]
  Tail flick latency: 0.6 s
Mus musculus [35]
  Immobility: <57%
Mus musculus [36]
  Temperature: <-2.9 °C
Mus musculus [37]
  Spont activity: <30 Counts 10min-1
Mus musculus [38]
  Spont activity: 70 Counts 10min-1
Mus musculus [39]
  Tail flick latency: -0.2 s
Mus musculus [40]
  Tail flick latency: <2 s
Mus musculus [41]
  Temperature: -2.3 °C
Mus musculus [42]
  Temperature: <-2.4 °C
Mus musculus [8]
  Temperature: -1.1 °C
Mus musculus [43]
  Spont activity: <7 Counts 10min-1
Mus musculus [44]
  Temperature: <-5.1 °C
Mus musculus [45]
  Tail flick latency: <1.6 s
Mus musculus [46]
  Temperature: -3.6 °C
Mus musculus [47]
  Immobility: <25%
